Key:
[1] = target: T1, 5-hydroxytryptamine receptor 4 (Homo sapiens, UniProt Q13639); experiment: Binding affinity was determined against cloned 5-hydroxytryptamine 4E receptor isoform expressed in C6 glial cells incubated with 0.2 nM [3H]GR-113808; format: cell-based
[2] = target: T1, 5-hydroxytryptamine receptor 4; experiment: Concentration required to produce half-maximal response against 5-hydroxytryptamine receptor on the L-type calcium current (I Ca) in isolated human atrial myocytes; format: cell-based, Cardiac atrium
Method in brief: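 Whole-cell patch clamp on enzymatically dissociated human atrial myocytes, room temperature (19–25 °C); Cs-based internal, pCa 8.5; I_Ca at 0 mV every 8 s, peak minus current at end of 400-ms pulse.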

[3] = target: T1, 5-hydroxytryptamine receptor 4; experiment: ,Antagonism of stimulation of 5-hydroxytryptamine receptor on the L-type calcium current (I Ca) in isolated human atrial myocytes; format: functional, cell-based, Cardiac atrium
[4] = target: T1, 5-hydroxytryptamine receptor 4; experiment: Binding affinity was determined against cloned 5-hydroxytryptamine 4A receptor isoform expressed in COS-7 cells; format: cell-based
[5] = target: T1, 5-hydroxytryptamine receptor 4; experiment: Binding affinity was determined against cloned 5-hydroxytryptamine 4C receptor isoform expressed in COS-7 cells; format: cell-based
[6] = target: T1, 5-hydroxytryptamine receptor 4; experiment: Binding affinity was determined against cloned 5-hydroxytryptamine 4D receptor isoform expressed in COS-7 cells; format: cell-based
[7] = target: T1, 5-hydroxytryptamine receptor 4; experiment: Binding affinity was determined against cloned 5-hydroxytryptamine 4B receptor isoform expressed in COS-7 cells; format: cell-based

T1 sequence (Q13639 whole entry, canonical isoform): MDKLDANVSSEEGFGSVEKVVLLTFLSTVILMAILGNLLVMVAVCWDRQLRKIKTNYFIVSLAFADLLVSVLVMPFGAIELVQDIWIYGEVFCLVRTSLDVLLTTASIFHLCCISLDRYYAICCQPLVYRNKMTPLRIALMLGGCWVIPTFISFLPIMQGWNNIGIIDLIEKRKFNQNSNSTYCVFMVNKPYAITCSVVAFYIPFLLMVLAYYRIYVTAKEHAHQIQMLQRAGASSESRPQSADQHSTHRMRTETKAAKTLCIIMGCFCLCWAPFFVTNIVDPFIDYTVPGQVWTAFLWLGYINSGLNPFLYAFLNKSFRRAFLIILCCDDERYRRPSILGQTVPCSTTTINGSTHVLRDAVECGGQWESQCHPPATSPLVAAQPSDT

Compound	Ki [1] [nM]	also measured
COc1cc(N)c(Cl)cc1C(=O)OCCN1CCN(c2ccccc2OC)CC1	64	
COc1cc(N)c(Cl)cc1C(=O)OCCN1CCN(c2cnccn2)CC1	1.4	
COc1cc(N)c(Cl)cc1C(=O)OCCN1CCN(c2ncccn2)CC1	1	EC50 [2]: 4.5 nM; Kd [3]: 0.7 nM; Ki [4]: 3.5 nM; Ki [5]: 2.47 nM; Ki [6]: 7.03 nM; Ki [7]: 8.1 nM
CCOC(=O)N1CCN(CCOC(=O)c2cc(Cl)c(N)cc2OC)CC1	23	
COc1cc(N)c(Cl)cc1C(=O)OCCN1CCN(c2ccncc2)CC1	3.5	
COc1cc(N)c(Cl)cc1C(=O)OCCN1CCN(c2cccc3ccccc23)CC1	> 1000	
COc1cc(N)c(Cl)cc1C(=O)OCCN1CCN(c2ccccc2)CC1	14.3	Ki [4]: 23 nM; Ki [5]: 12.5 nM; Ki [6]: 32 nM; Ki [7]: 55 nM
COc1cc(N)c(Cl)cc1C(=O)OCCN1CCN(c2ccc(Cl)cc2)CC1	715	
COc1cc(N)c(Cl)cc1C(=O)OCCN1CCNCC1	> 1000	
COc1cc(N)c(Cl)cc1C(=O)OCCN1CCN(c2ccccc2Cl)CC1	296	
COc1cc(N)c(Cl)cc1C(=O)OCCN1CCN(c2cnc(Cl)nc2)CC1	9.8	
COc1cc(N)c(Cl)cc1C(=O)OCCN1CCN(c2ccncn2)CC1	9.2	
COc1cc(N)c(Cl)cc1C(=O)OCCN1CCN(C(=O)OC(C)(C)C)CC1	> 1000	
COc1cc(N)c(Cl)cc1C(=O)OCCN1CCN(c2cccc(Cl)c2)CC1	162	
COc1cc(N)c(Cl)cc1C(=O)OCCCN1CCN(c2ccccc2)CC1	11.5	
COc1cc(N)c(Cl)cc1C(=O)OCCN1CCN(c2ccc(Cl)nn2)CC1	2	
COc1cc(N)c(Cl)cc1C(=O)OCCN1CCN(c2cccc(C(F)(F)F)c2)CC1	199	
COc1cc(N)c(Cl)cc1C(=O)OCCN1CCN(c2cccnn2)CC1	1.4	
COc1cc(N)c(Cl)cc1C(=O)OCCN1CCN(c2ccccn2)CC1	1.5	
COc1cc(N)c(Cl)cc1C(=O)OCCN1CCN(c2ccc(F)cc2)CC1	23.1	
COc1cccc(N2CCN(CCOC(=O)c3cc(Cl)c(N)cc3OC)CC2)c1	3	
COc1cc(N)c(Cl)cc1C(=O)OCCN1CCN(C)CC1	> 1000	
Cn1cc(C(=O)OCC2CCN(CCNS(C)(=O)=O)CC2)c2ccccc21	0.1	
COc1ccc(N2CCN(CCOC(=O)c3cc(Cl)c(N)cc3OC)CC2)cc1	17.7	
COc1cc(N)c(Cl)cc1C(=O)OCCN1CCN(Cc2ccccc2)CC1	240	
COc1cc(N)c(Cl)cc1C(=O)OCCN1CCN(c2ccccc2F)CC1	16.8	

— ChEMBL document CHEMBL1133682, “New arylpiperazine derivatives as antagonists of the human cloned 5-HT(4) receptor isoforms” (J Med Chem, 2000)
